In experiment [1] the test system is A2780 ADR. Put plainly: Reversal of P-gp 170-mediated multidrug resistance in human A2780/DX3 cells assessed as reduction in doxorubicin IC50 at IC5 pretreated for 6 hrs before doxorubicin administration measured after 3 days by MTT assay. The format is cell-based. Set-up: scale not given: the % may be the effect or the level left. The method in brief: (§1)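 A2780/DX3 cells went into medium holding the modulator at its MTT-derived 0% or 5% growth-inhibition concentration. Doxorubicin (30–0.048 μM serial dilutions, modulator kept constant) was added 6 h later. MTT (2 mg/mL) was added after 3 days for 4 h at 37 °C, formazan dissolved in DMSO, A540 read. IC50 came from dose–response curves, repeated 4–6 times. % reduction is versus doxorubicin alone in the same experiment. Kruskal–Wallis/Mann–Whitney tests.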
In general terms: Tetrazolium dyes change colour on reduction, which living cells bring about.

A short description of experiment [2]: Antiproliferative activity against human A2780/DX3 cells at 2.25 uM after 3 days by MTT assay. The format is functional. The following applies: A2780/DX3, 72 h.
Experiment [3] concerns A2780. Put plainly: Antiproliferative activity against human A2780 cells at 15.4 uM after 3 days by MTT assay. The conditions noted are these: A2780, 72 h. Type of experiment: functional.
Experiment [4] in a line: Antiproliferative activity against human A2780/DX3 cells after 3 days by MTT assay. Type of experiment: functional, cell-based. The following applies: for IC50: Homo sapiens, A2780/DX3, 72 h. The method in brief:
(§2)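 Cells plated 6–8 h in 96-well plates. Compound alone, in duplicate at ≥5 concentrations (3-fold serial dilutions, top 100 μM), with final DMSO […] after predilution in FCS. After 3 days, MTT 4 h at 37 °C, formazan dissolved in DMSO, A540. IC50 taken from single dose–response curves; 3–4 experiments. A2780/DX3 kept doxorubicin-free 2–3 days beforehand.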

Experiment [5] deals with A2780 ADR. Put plainly: Reversal of P-gp 170-mediated multidrug resistance in human A2780/DX3 cells assessed as increase in intracellular doxorubicin accumulation at 5 times IC5 pretreated for 2 hrs before doxorubicin administration measured after 2 hrs by flow cytometry. The format is cell-based. The method in brief: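 A2780/DX3 cells (kept in 0.1 μM doxorubicin, drug withdrawn 2–3 days before use) seeded in flasks, grown 24 h to 75–85% confluence. Modulator given at five times the 5%-growth-inhibition concentration for 2 h, then 10 μM doxorubicin for 2 h more. Cells trypsinized, fixed in 3.7% paraformaldehyde/2% sucrose in PBS. Flow cytometry, 488 nm excitation, 575 nm bandpass. Read-out is MFI, with % increase taken from the MFI ratio to doxorubicin alone.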
A general note: A flow cytometer gives signals particle by particle.

Experiment [6] has as its system A2780 ADR. Put plainly: Reversal of P-gp 170-mediated multidrug resistance in human A2780/DX3 cells assessed as reduction in doxorubicin IC50 at IC0 pretreated for 6 hrs before doxorubicin administration measured after 3 days by MTT assay. Details: scale not given: the % may be the effect or the level left. The format is cell-based. The method, boiled down: as §1

Experiment [7] deals with A2780. Put plainly: Antiproliferative activity against human A2780 cells after 3 days by MTT assay. Type of experiment: functional, cell-based. The conditions noted are these: for IC50: Homo sapiens, A2780, 72 h. The method, boiled down: as §2
Experiment [8] deals with A2780. Put plainly: Down regulation of P-gp 170 expression in human A2780 cells after 72 hrs by flow cytometry. The format is functional, cell-based. The method, boiled down:
(§3)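 Cells exposed 72 h to compound at concentrations giving 5% or 0% growth inhibition. Then washed in PBS/2% FCS; 2.5 × 10^5 cells stained at 4 °C with anti-Pgp MM4.17 monoclonal, then FITC goat anti-mouse IgG, and analysed by flow cytometry.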

For experiment [9], the system named is A2780. Put plainly: Antiproliferative activity against human A2780 cells at 1.3 uM after 3 days by MTT assay. The format is functional. The following applies: A2780, 72 h.
Experiment [10] is described as follows: Antiproliferative activity against human A2780/DX3 cells at 2.2 uM after 3 days by MTT assay. The following applies: A2780/DX3, 72 h. Type of experiment: functional.
A short description of experiment [11]: Blockade of L-type calcium channel.
A short description of experiment [12]: Down regulation of P-gp 170 expression in human A2780/DX3 cells after 72 hrs by flow cytometry. Type of experiment: functional, cell-based. The method in brief: as §3
A short description of experiment [13]: Antiproliferative activity against human A2780/DX3 cells at 6.2 uM after 3 days by MTT assay. The format is functional. The conditions noted are these: A2780/DX3, 72 h.
Experiment [14] concerns A2780. Put plainly: Antiproliferative activity against human A2780 cells at 10 uM after 3 days by MTT assay. The format is functional. The conditions noted are these: A2780, 72 h.
The test system of experiment [15] is A2780. Put plainly: Antiproliferative activity against human A2780 cells at 2.1 uM after 3 days by MTT assay. Type of experiment: functional. The following applies: A2780, 72 h.
Experiment [16] can be described thus: Antiproliferative activity against human A2780/DX3 cells at 1.5 uM after 3 days by MTT assay. Type of experiment: functional. The following applies: A2780/DX3, 72 h.
In experiment [17] the test system is A2780. Put plainly: Antiproliferative activity against human A2780 cells at 1.97 uM after 3 days by MTT assay. The format is functional. The conditions noted are these: A2780, 72 h.
A short description of experiment [18]: Antiproliferative activity against human A2780/DX3 cells at 0.84 uM after 3 days by MTT assay. Type of experiment: functional. The following applies: A2780/DX3, 72 h.
The test system of experiment [19] is A2780. Put plainly: Antiproliferative activity against human A2780 cells at 6.1 uM after 3 days by MTT assay. Type of experiment: functional. The conditions noted are these: A2780, 72 h.
The nature of experiment [20]: Antiproliferative activity against human A2780/DX3 cells at 0.5 uM after 3 days by MTT assay. The format is functional. The following applies: A2780/DX3, 72 h.
Experiment [21] has as its system A2780. Put plainly: Antiproliferative activity against human A2780 cells at 3.1 uM after 3 days by MTT assay. The conditions noted are these: A2780, 72 h. Type of experiment: functional.
Experiment [22] in a line: Antiproliferative activity against human A2780/DX3 cells at 3.7 uM after 3 days by MTT assay. Type of experiment: functional. The following applies: A2780/DX3, 72 h.
Experiment [23] deals with A2780. Put plainly: Antiproliferative activity against human A2780 cells at 0.6 uM after 3 days by MTT assay. Type of experiment: functional. The conditions noted are these: A2780, 72 h.
For experiment [24], the system named is A2780 ADR. Put plainly: Reversal of P-gp 170-mediated multidrug resistance in human A2780/DX3 cells assessed as increase in intracellular doxorubicin accumulation at 5 times IC5 pretreated for 2 hrs before doxorubicin administration measured after 2 hrs by epifluorescent microscopic analysis. The format is cell-based. The method in brief:
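A2780/DX3 cells on chamber slides at 75–85% confluence, pretreated 2 h with compound at five times the concentration giving 5% growth inhibition. Doxorubicin 10 μM then added for 2 h. Cells washed in cold PBS, fixed in 3.7% paraformaldehyde/2% sucrose, mounted and imaged by epifluorescence at 20X. Untreated and compound-only controls included.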

The nature of experiment [25]: Antiproliferative activity against human A2780/DX3 cells at 1.2 uM after 3 days by MTT assay. The format is functional. The conditions noted are these: A2780/DX3, 72 h.

The source made the active and inactive calls. The calls are words filed in the database; no cut-off is given here. A value given as a limit tells only on which side of the number the result lay.

In general, inhibition refers to the relative decrease from the control value, in per cent. What is called IC50 is the concentration at which inhibition is half-maximal. `COc1ccc(C2(O)SC=C(C)n3c2noc3=O)cc1` (stereo not drawn): the figures for the Activity in the experiment with A2780 ADR [1], in the experiment on A2780 ADR [5] and in the experiment on A2780 ADR [6] were 12%, < 48% and 10%, respectively. This compound also gave an inhibition at 2.25 µM in experiment [2] of 0%. The compound also returned an inhibition at 15.4 µM with A2780 [3] of 0%. Moreover, the IC5 was determined as 26.7 µM in [4] and 40.1 µM in the experiment with A2780 [7]. Further, the IC50 (in [4]; in the experiment on A2780 [7]) was > 100 µM in each case.

Usually EC50 stands for the concentration needed to bring the measured effect to its halfway point. As for `COc1ccc([C@@H]2Sc3ccccc3N(CCN(C)C)C(=O)[C@@H]2OC(C)=O)cc1` [DILTIAZEM], the results for the Activity with A2780 ADR [1], in the experiment with A2780 ADR [5] and in the experiment with A2780 ADR [6] were -84%, 699% and -72%, respectively. In addition, the outcome (in the experiment on A2780 [8]; in experiment [12]) was inactive. Besides, the inhibition at 1.3 µM with A2780 [9] was 0%. This compound also had an inhibition at 2.2 µM in experiment [10] of 0%. Moreover, the IC5 is 20.6 µM in experiment [4] and 2.8 µM with A2780 [7]. The results for the IC50 (in experiment [4]; in the experiment with A2780 [7]) were > 100 µM and 163 µM, respectively. In addition, in experiment [11], the EC50 was 0.79 µM.

Turning to `CC1=CSC(O)(c2ccccc2)c2noc(=O)n21` (stereo not drawn), the Activity in the experiment with A2780 ADR [1] is -2%; in the experiment with A2780 ADR [5], < 48%; in the experiment on A2780 ADR [6] it was -16%. Further, the inhibition at 6.2 µM in [13] came to 0%. For the same compound, the IC5 in [4] worked out at 49.4 µM; in the experiment with A2780 [7], 100 µM. Further, the IC50 (in experiment [4]; with A2780 [7]) was > 100 µM throughout. The compound further had an inhibition at 10 µM in the experiment on A2780 [14] of 0%.

Regarding `CC1=CSC(O)(c2ccc([N+](=O)[O-])cc2)c2noc(=O)n21` (stereo not drawn), the Activity is -10% in the experiment on A2780 ADR [1], < 48% in the experiment on A2780 ADR [5] and 26% in the experiment with A2780 ADR [6]. The compound further displayed an inhibition at 2.1 µM in the experiment with A2780 [15] of 0%. The IC5 in [4] worked out at 2.9 µM; with A2780 [7] it was 7.7 µM. The IC50 (in experiment [4]; with A2780 [7]) was > 100 µM in each case. Further, 1.5 µM produced 0% inhibition in [16].

`CC1=CSC(O)(c2cccc(Cl)c2)c2noc(=O)n21` (stereo not drawn): the Activity with A2780 ADR [1] is 7%; with A2780 ADR [5], < 48%; in the experiment on A2780 ADR [6], 7%. Testing at 1.97 µM with A2780 [17] gave an inhibition of 0%. Moreover, testing at 0.84 µM in experiment [18] gave an inhibition of 0%. In addition, the IC5 in experiment [4] turned out to be 3.89 µM; in the experiment with A2780 [7], 24.3 µM. Besides, the IC50 (in experiment [4]; with A2780 [7]) was > 100 µM in each case.

For `CC1=CSC(O)(c2ccc(C)cc2)c2noc(=O)n21` (stereo not drawn), the values for the Activity with A2780 ADR [1], in the experiment with A2780 ADR [5] and in the experiment on A2780 ADR [6] were -1%, < 48% and 4%, respectively. Besides, testing at 6.1 µM with A2780 [19] gave an inhibition of 0%. Moreover, the IC5 in [4] came to 31.1 µM; in the experiment with A2780 [7], 28.8 µM. The IC50 (in experiment [4]; with A2780 [7]) was > 100 µM in each case. This compound also yielded an inhibition at 0.5 µM in [20] of 0%.

Turning to `CC1=CSC(O)(c2cccc([N+](=O)[O-])c2)c2noc(=O)n21` (stereo not drawn), the values for the Activity with A2780 ADR [1], with A2780 ADR [5] and in the experiment with A2780 ADR [6] were 10%, < 48% and -21%, respectively. Besides, the inhibition at 3.1 µM in the experiment with A2780 [21] stood at 0%. In addition, the IC5 came to 15.9 µM in experiment [4] and 3.95 µM in the experiment on A2780 [7]. Moreover, the IC50 in experiment [4] was 129 µM; with A2780 [7] it was 159 µM. In addition, 3.7 µM produced 0% inhibition in experiment [22].

With `O=c1onc2n1C=CSC2(O)c1ccccc1` (stereo not drawn), the Activity is -18% with A2780 ADR [1] and -36% in the experiment on A2780 ADR [6]. Also, the outcome (in the experiment with A2780 [8]; in the experiment with A2780 ADR [24]; in the experiment on A2780 ADR [5]; in experiment [12]) was inactive. The compound also returned an inhibition at 0.6 µM in the experiment on A2780 [23] of 0%. Further, the IC5 was 32.1 µM in [4] and 4.4 µM in the experiment with A2780 [7]. For the same compound, the IC50 (in experiment [4]; in the experiment with A2780 [7]) was > 100 µM each time. Moreover, 1.2 µM produced 0% inhibition in experiment [25].

(Values after ChEMBL document CHEMBL1139365, “Inhibition of MDR1 activity in vitro by a novel class of diltiazem analogues: toward new candidates” (J Med Chem, 2009).)
